Laboratory results published in ChEMBL document CHEMBL1811909, “Synthesis and antiproliferative activity of novel 2-aryl-4-benzoyl-imidazole derivatives targeting tubulin polymerization” (Bioorg Med Chem, 2011).
Activity calls are given as the source filed them. No cut-off for these calls is given here.

Assays:
PC-3 [1] = test: Resistance index, ratio of IC50 for human paclitaxel-resistant PC3 cells to IC50 for human PC3 cells; type: functional
How it was run: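 Ratio of SRB-assay IC50 values, paclitaxel-resistant PC-3-TxR over parental PC-3. Both lines grown in RPMI 1640 with 10% FBS and treated for 96 h, in three to five replicates. IC50 taken from absorbance at 540 nm by nonlinear regression.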

[2] = Antiproliferative activity against human WM164 cells after 48 hrs by sulforhodamine B assay; type: functional, cell-based; conditions: WM164, 48 h
A-375 = test: Antiproliferative activity against human A375 cells after 48 hrs by sulforhodamine B assay; type: functional, cell-based; conditions: A-375, 48 h
PC-3 [3] = test: Antiproliferative activity against human paclitaxel-resistant PC3 cells by sulforhodamine B assay; type: functional, cell-based
How it was run: (§1)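 Prostate cancer cells grown in RPMI 1640 with 10% FBS at 37 °C, 5% CO2. Cells (1000–5000/well, by growth rate) were exposed to a range of concentrations for 96 h, in three to five replicates. Growth was read by SRB: TCA fixation, 0.4% SRB stain, absorbance at 540 nm.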

MDA-MB-435 [4] = test: Resistance index, ratio of IC50 for human MDA-MB-435 cells expressing LCC6MDR1 to IC50 for human MDA-MB-435 cells; type: functional
DU-145 [5] = test: Antiproliferative activity against human DU145 cells after 96 hrs by sulforhodamine B assay; type: functional, cell-based; conditions: DU-145, 96 h
PC-3 [6] = test: Antiproliferative activity against human PC3 cells after 96 hrs by sulforhodamine B assay; type: functional, cell-based; conditions: PC-3, 96 h
DU-145 [7] = test: Antiproliferative activity against human paclitaxel-resistant DU145 cells by sulforhodamine B assay; type: functional, cell-based
How it was run: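 Prostate cancer cells grown in RPMI 1640 with 10% FBS at 37 °C, 5% CO2. Seeded at 1000–5000 cells/well depending on growth rate and exposed to a concentration series for 96 h, in three to five replicates. Cells fixed with 10% TCA and stained with 0.4% SRB, absorbance read at 540 nm.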

MDA-MB-435 [8] = test: Antiproliferative activity against human MDA-MB-435 cells expressing LCC6MDR1 by sulforhodamine B assay; type: functional, cell-based
LNCaP = test: Antiproliferative activity against human LNCAP cells after 96 hrs by sulforhodamine B assay; type: functional, cell-based
Bos taurus [9] = species on record: Bos taurus; test: Inhibition of bovine brain tubulin polymerization at 10 to 20 uM after 15 mins by spectrophotometric analysis
How it was run: (§2)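 Bovine brain tubulin (>97% pure, 0.4 mg per assay) mixed with compound at 5, 10 or 20 µM, with 5% DMSO as vehicle control. Buffer: 80 mM PIPES, 2.0 mM MgCl2, 0.5 mM EGTA, 1 mM GTP, pH 6.9. Polymerization followed at 37 °C as absorbance at 340 nm, read every minute for 15 min.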

PC-3 [10] = test: Antiproliferative activity against human PC3 cells by sulforhodamine B assay; type: functional, cell-based; how it was run: as §1
DU-145 [11] = test: Resistance index, ratio of IC50 for human paclitaxel-resistant DU145 cells to IC50 for human DU145 cells; type: functional
How it was run: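 Ratio of SRB-assay IC50 values, paclitaxel-resistant DU145-TxR over parental DU145. Both lines grown in RPMI 1640 with 10% FBS and exposed to the compound for 96 h, in three to five replicates. Absorbance read at 540 nm after TCA fixation and SRB staining.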

Bos taurus [12] = species on record: Bos taurus; test: Inhibition of bovine brain tubulin polymerization after 15 mins by spectrophotometric analysis; how it was run: as §2
MDA-MB-435 [13] = test: Antiproliferative activity against human MDA-MB-435 cells by sulforhodamine B assay; type: functional, cell-based
DU-145 [14] = test: Antiproliferative activity against human DU145 cells by sulforhodamine B assay; type: functional, cell-based
PPC-1 = test: Antiproliferative activity against human PPC1 cells after 96 hrs by sulforhodamine B assay; type: functional, cell-based; conditions: PPC-1, 96 h
Liver microsomes [15] = test: Metabolic stability of the compound in human liver microsomes at 0.5 uM up to 90 mins by LC-MS analysis; type: ADME, Microsome
Liver [16] = test: Metabolic stability of the compound in dog liver microsomes at […] up to 90 mins by LC-MS analysis; type: ADME, Canis lupus familiaris, Microsome
How it was run: (§3)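 Aliquots were drawn at 5, 10, 20, 30, 60 and 90 min and quenched in acetonitrile containing internal standard. After centrifugation, supernatants were measured by LC-MS/MS to follow parent loss and derive half-life.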

Liver [17] = test: Half life in mouse liver microsomes at […] by LC-MS analysis; type: ADME, Microsome; how it was run: as §3
Liver microsomes [18] = test: Half life in rat liver microsomes at […] by LC-MS analysis; type: ADME, Microsome; how it was run: as §3
Liver microsomes [19] = test: Metabolic stability of the compound in human liver microsomes at […] up to 90 mins by LC-MS analysis; type: ADME, Microsome; how it was run: as §3
Liver microsomes [20] = test: Half life in rat liver microsomes at 0.5 uM by LC-MS analysis; type: ADME, Microsome
How it was run: (§4)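 Compound at 0.5 µM incubated with 1 mg/mL liver microsomal protein at 37 °C with shaking. […] Samples taken at 5, 10, 20, 30, 60 and 90 min and quenched with acetonitrile containing internal standard. After centrifugation, the supernatant was analysed by LC-MS/MS.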

Liver [21] = test: Half life in mouse liver microsomes at 0.5 uM by LC-MS analysis; type: ADME, Microsome; how it was run: as §4
Liver [22] = test: Metabolic stability of the compound in dog liver microsomes at 0.5 uM up to 90 mins by LC-MS analysis; type: ADME, Canis lupus familiaris, Microsome; how it was run: as §4

| SMILES | Ratio IC50 (PC-3 [1]) | IC50 [2] [nM] | IC50 (A-375) [nM] | IC50 (PC-3 [3]) [nM] | Ratio IC50 (MDA-MB-435 [4]) | IC50 (DU-145 [5]) [nM] | IC50 (PC-3 [6]) [nM] | IC50 (DU-145 [7]) [nM] | IC50 (MDA-MB-435 [8]) [nM] | IC50 (LNCaP) [nM] | IC50 (PC-3 [10]) [nM] | Ratio IC50 (DU-145 [11]) | inhibition (Bos taurus [12]) | IC50 (MDA-MB-435 [13]) [nM] | IC50 (PPC-1) [nM] | Stability (Liver microsomes [15]) | Stability (Liver microsomes [19]) | also measured |
| --- | --- | --- | --- | --- | --- | --- | --- | --- | --- | --- | --- | --- | --- | --- | --- | --- | --- | --- |
| COc1cc(C(=O)c2c[nH]c(-c3ccc(Br)cc3)n2)cc(OC)c1OC | 0.9 | 40 | 30 | 16 | 0.9 | 50 | 40 | 54 | 79 | 30 | 18 | 1.1 | Dose-dependent effect | 86 | 30 | – | – | inhibition (Bos taurus [9]): Active; IC50 (DU-145 [14]): 49 nM |
| COc1cc(C(=O)c2cn(C)c(-c3ccc(C)cc3)n2)cc(OC)c1OC | 0.9 | 40 | 30 | 19 | 0.8 | 30 | 40 | 52 | 67 | 30 | 21 | 1 | Dose-dependent effect | 83 | 30 | Stable | Stable | Stability (Liver [16]): Stable; t1/2 (Liver [17]): 5 min; t1/2 (Liver microsomes [18]): 10 min |
| COc1cc(C(=O)c2c[nH]c(-c3ccc(C)cc3)n2)cc(OC)c1OC | – | – | – | – | – | – | – | – | – | – | – | – | Dose-dependent effect | – | – | Stable | Stable | t1/2 (Liver microsomes [20]): 20 min; t1/2 (Liver [21]): 12 min; Stability (Liver [22]): Stable |
